Key:
rat mEH [1] = biological target: T1, rat mEH (Rattus norvegicus, UniProt P07687); experiment: Inhibition potency assay with fluorescent substrate 11, rat mEH; type: biochemical
T1 sequence (P07687 1-455): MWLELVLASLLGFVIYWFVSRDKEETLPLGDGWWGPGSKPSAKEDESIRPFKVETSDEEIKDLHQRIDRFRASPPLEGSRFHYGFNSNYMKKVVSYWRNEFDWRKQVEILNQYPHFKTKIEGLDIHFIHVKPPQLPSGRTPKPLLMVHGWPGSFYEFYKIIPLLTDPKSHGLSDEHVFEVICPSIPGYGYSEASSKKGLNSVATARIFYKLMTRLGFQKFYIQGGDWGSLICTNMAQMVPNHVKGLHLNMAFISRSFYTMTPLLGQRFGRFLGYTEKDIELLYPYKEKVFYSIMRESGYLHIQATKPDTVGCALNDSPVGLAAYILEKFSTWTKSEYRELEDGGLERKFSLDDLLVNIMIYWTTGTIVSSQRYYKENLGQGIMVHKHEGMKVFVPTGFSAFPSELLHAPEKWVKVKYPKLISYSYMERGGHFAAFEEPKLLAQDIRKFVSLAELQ
In short: (§1)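 Kinetic fluorescent format: baculovirus-expressed, partially purified enzyme in 100 mM Tris/HCl pH 8.5 with 0.1 mg/mL BSA (final human 1.6, rat 0.5 μg/mL), preincubated 5 min at 30°C with inhibitor (0–200 μM final, from DMSO). Substrate at 25 μM final (rat also tested at 2.5 μM). Naphthaldehyde followed 10 min at 30°C. IC50 regressed from ≥6 points in the linear region; three runs, each in triplicate.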

rat mEH [2] = biological target: T1, rat mEH; experiment: Inhibition potency assay with [3H]-cSO radiochemical substrate, rat mEH; type: biochemical
In short: (§2)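 Radiochemical format with [3H]-cis-stilbene oxide at 50 μM final. Partially purified recombinant enzyme: rat 1.0, human 3.2 μg/mL. Reaction in 100 mM Tris/HCl pH 9.0 with 0.1 mg/mL BSA, 5 min at 30°C, quenched with isooctane to extract remaining epoxide. Radioactive diol in the aqueous phase counted by liquid scintillation; run in triplicate.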

human mEH [3] = biological target: T2, human mEH (Homo sapiens, UniProt P07099); experiment: Inhibition potency assay with [3H]-cSO radiochemical substrate, human mEH; type: biochemical
T2 sequence (P07099 1-455): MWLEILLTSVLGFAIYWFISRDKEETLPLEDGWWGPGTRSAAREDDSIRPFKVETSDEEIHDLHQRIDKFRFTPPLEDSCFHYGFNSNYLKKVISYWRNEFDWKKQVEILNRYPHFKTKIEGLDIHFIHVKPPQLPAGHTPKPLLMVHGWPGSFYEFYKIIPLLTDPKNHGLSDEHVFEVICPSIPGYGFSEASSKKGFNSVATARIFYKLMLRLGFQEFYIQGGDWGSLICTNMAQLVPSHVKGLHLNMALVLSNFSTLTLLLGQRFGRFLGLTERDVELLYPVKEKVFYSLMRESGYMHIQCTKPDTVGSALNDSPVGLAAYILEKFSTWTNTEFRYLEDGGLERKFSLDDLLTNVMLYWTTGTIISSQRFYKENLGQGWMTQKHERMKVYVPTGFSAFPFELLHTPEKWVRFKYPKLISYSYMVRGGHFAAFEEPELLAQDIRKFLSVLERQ
In short: as §2

rat mEH [4] = biological target: T1, rat mEH; experiment: High throughput screening end-point assay with 11, rat mEH; type: biochemical; conditions: [I] 10 μM, [11] 25 μM, 30 min end-point, room temperature
In short: (§3)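 End-point screen of a pesticide library at 10 μM final. Recombinant partially purified enzyme (human 1.6, rat 0.5 μg/mL final) in 100 mM Tris/HCl pH 8.5 with 0.1 mg/mL BSA, preincubated with compounds 5 min at 30°C. Substrate added to 25 μM, then 30 min at room temperature in the dark before fluorescence reading (ex 330/em 465 nm). Buffer-only background and full-activity control wells; duplicate averages.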

human mEH [5] = biological target: T2, human mEH; experiment: High throughput screening end-point assay with 11, human mEH; type: biochemical; conditions: [I] 10 μM, [11] 25 μM, 30 min end-point, room temperature
In short: as §3

mEH [6] = experiment: Retest of screening hits in inhibition potency assay with 11; type: biochemical; conditions: 10 μM
In short: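 Hits from the library screen retested at 10 μM in the kinetic fluorescent format: 5 min preincubation with partially purified enzyme in Tris/HCl pH 8.5 with BSA at 30°C. Then 25 μM substrate, with 6-methoxy-2-naphthaldehyde monitored for 10 min.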

mEH [7] = experiment: Retest of screening hits with cSO as substrate; type: biochemical; conditions: suggests false positive in fluorescent assay
human mEH [8] = biological target: T2, human mEH; experiment: Inhibition potency assay with fluorescent substrate 11, human mEH; type: biochemical
In short: as §1

Background = type: physicochemical; conditions: [S] 50 μM, Tris/HCl 100 mM pH 9.0, 0.1 mg/mL BSA, 37°C, 4-nitrophenol absorbance
In short: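 Enzyme-free control wells held Tris/HCl (100 mM, pH 9.0, 0.1 mg/mL BSA), preincubated 5 min at 37°C. Substrate was added from a 5 mM DMSO stock working solution to 50 μM final, and product was read kinetically for 5 min. Read-out was 4-nitrophenol absorbance at […] fluorescence (ex 355/em 450 or ex 330/em 465 nm). Signals were converted to molar amounts via 0.005–0.5 μM standard curves; 8 replicates.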

rat mEH [9] = biological target: T1, rat mEH; experiment: Specific activity of rat mEH for absorbent/fluorescent substrates; type: biochemical; conditions: [S] 50 μM, pH 9.0, 37°C, 4-nitrophenyl substrates
In short: (§4)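 Partially purified recombinant enzyme (0.5–80 μg/mL final) in 100 mM Tris/HCl pH 9.0 with 0.1 mg/mL BSA, preincubated 5 min at 37°C. Substrate added at 50 μM final from 5 mM DMSO stock; buffer-only wells gave background. Read kinetically for 5 min: 4-nitrophenol at 450 nm, or fluorescence (coumarin ex 355/em 450; naphthaldehyde ex 330/em 465). Signals converted via standard curves (0.005–0.5 μM); 8 replicates.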

human mEH [10] = biological target: T2, human mEH; experiment: Specific activity of human mEH for absorbent/fluorescent substrates; type: biochemical; conditions: [S] 50 μM, pH 9.0, 37°C, 4-nitrophenyl substrates
In short: as §4

[11] = substrate: COc1ccc2cc(C(C#N)OC(=O)OCC3CO3)ccc2c1; experiment: Kinetic constants determination, rat mEH; type: biochemical; conditions: other: Tris/HCl pH 9.0 100 mM, 0.1 mg/mL BSA, 37°C
[12] = substrate: COc1ccc2cc(C(C#N)OC(=O)OCC3CO3)ccc2c1; experiment: Kinetic constants determination, human mEH; type: biochemical; conditions: other: Tris/HCl pH 9.0 100 mM, 0.1 mg/mL BSA, 37°C
[13] = IC50, Rat mEH, 11 as substrate, [11] 25 μM, enzyme 0.5 μg/mL, pH 8.5, 30°C

CCCCCCCCCSC(C)C(N)=O (stereo not drawn) [A, 2-nonylsulfanyl-propionamide]
IC50 (rat mEH [1]; [13]): 4.2 ± 0.7 µM
IC50 (rat mEH [1]; IC50, rat mEH, 11 as substrate near its KM, [11] = 2.5 μM): 0.5 µM
IC50 (rat mEH [2]): 0.4 ± 0.1 µM
IC50 (human mEH [3]): 0.5 ± 0.1 µM

CC(C)[C@H](C(=O)O[C@H](C#N)c1cccc(Oc2ccccc2)c1)c1ccc(Cl)cc1 [Asana]
inhibition of rat mEH in library screen (rat mEH [4]): significant inhibition
inhibition of human mEH in library screen (human mEH [5]): significant inhibition
mEH inhibition on retest with 11 in the inhibition potency assay (mEH [6]): confirmed mEH inhibition
mEH inhibition with cSO as substrate (mEH [7]): no inhibition was observed

CCCCCCCC/C=C/CCCCCCCC(N)=O [B, elaidamide]
IC50 (rat mEH [1]; read-out: IC50, Rat mEH, 11 as substrate, [11] 25 μM, enzyme 0.5 μg/mL, pH 8.5, 30°C): 63 ± 5 µM
IC50 (human mEH [8]; read-out: IC50, Human mEH, 11 as substrate, [11] 25 μM, enzyme 1.6 μg/mL, pH 8.5, 30°C): 140 ± 13 µM
IC50 (rat mEH [2]; read-out: IC50, Rat mEH, cSO as substrate, [cSO] 50 μM, enzyme 1.0 μg/mL): 0.5 ± 0.1 µM
IC50 (human mEH [3]; read-out: IC50, Human mEH, cSO as substrate, [cSO] 50 μM, enzyme 3.2 μg/mL): 1 ± 0.1 µM

Brc1ccc(Oc2ccc(Br)cc2Br)c(Br)c1 [BDE47]
inhibition of rat mEH in library screen (rat mEH [4]): significant inhibition
inhibition of human mEH in library screen (human mEH [5]): significant inhibition
mEH inhibition on retest with 11 in the inhibition potency assay (mEH [6]): confirmed mEH inhibition
mEH inhibition with cSO as substrate (mEH [7]): no inhibition was observed

CCCCCCC(O)CCCCCCCCCCC(N)=O (stereo not drawn) [C, 12-hydroxy-octadecanamide]
IC50 (rat mEH [1]; [13]): 123 ± 13 µM
IC50 (human mEH [8]): > 200 µM
IC50 (rat mEH [2]): 1.1 ± 0.1 µM
IC50 (human mEH [3]): 2.6 ± 0.3 µM

O=C(OCC1CO1)Oc1ccc([N+](=O)[O-])cc1 (stereo not drawn) [compound 6, 4-Nitrophenyl (oxiran-2-yl)methyl carbonate]
background hydrolysis (Background): 0.31 ± 0.02 nmol/min
Rat mEH S/B (signal to background ratio) (rat mEH [9]): 5
Rat mEH S/N (signal to noise ratio) (rat mEH [9]): 32
Rat mEH Spec. act. (rat mEH [9]): 29 ± 2 nmol/min/mg
Rat mEH Z' (screening window coefficient) (rat mEH [9]): 0.67
Human mEH S/B (signal to background ratio) (human mEH [10]): 3
Human mEH S/N (signal to noise ratio) (human mEH [10]): 53
Human mEH Spec. act. (human mEH [10]): 51 ± 2 nmol/min/mg
Human mEH Z' (screening window coefficient) (human mEH [10]): 0.82

Oc1cc(Cl)ccc1Oc1ccc(Cl)cc1Cl [triclosan]
inhibition of rat mEH in library screen (rat mEH [4]): significant inhibition
inhibition of human mEH in library screen (human mEH [5]): significant inhibition
mEH inhibition on retest with 11 in the inhibition potency assay (mEH [6]): confirmed mEH inhibition
mEH inhibition with cSO as substrate (mEH [7]): no inhibition was observed

B1: rat mEH (Rattus norvegicus) (protein)
chain: T1 sequence (P07687 1-455)
Km [11]: 2.3 ± 0.4 µM
Vmax [11]: 0.089 µmol/min/mg
Vmax/Km [11]: 40000 µL/min/mg

B2: human mEH (Homo sapiens) (protein)
chain: T2 sequence (P07099 1-455)
Km [12]: 3.8 ± 0.6 µM
Vmax [12]: 0.042 µmol/min/mg
Vmax/Km [12]: 11000 µL/min/mg

— article PMC3090455 (Analytical biochemistry, 2011)
